Laboratory results from ChEMBL document CHEMBL2434926, “New di(hetero)arylethers and di(hetero)arylamines in the thieno[3,2-b]pyridine series: synthesis, growth inhibitory activity on human tumor cell lines and non-tumor cells, effects on cell cycle and on programmed cell death” (Eur J Med Chem, 2013).
Calls of active or inactive are those of the source. The rule behind the calls is not given here.

What was measured:
[1] = Growth inhibition of PLP2 cells after 48 hrs by SRB assay; type: cell-based, Sus scrofa; details: pig
Summary of the method: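 Porcine liver primary cells (PLP2), established by the authors, subcultured before confluence, seeded 1.0 × 10^4 cells/well in DMEM with 10% FBS and penicillin/streptomycin. Treated 48 h with compound solutions, then sulforhodamine B read-out. GI50 is the concentration inhibiting 50% of net growth; three independent experiments in triplicate, mean ± SD; ellipticine positive control.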

MCF7 [2] = assay: Growth inhibition of human MCF7 cells after 48 hrs by SRB assay; type: functional; details: MCF7, 48 h
Summary of the method: (§1)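 Sulforhodamine B assay. MCF-7, NCI-H460, HCT15 kept in RPMI-1640 with 10% heat-inactivated FBS and 2 mM glutamine, seeded 7.5 × 10^3 cells/well. HeLa and HepG2 kept in DMEM with 10% FBS, 2 mM glutamine and penicillin/streptomycin, seeded 1.0 × 10^4 cells/well. Cultures at 37 °C, 5% CO2. GI50 is the concentration giving 50% inhibition of net growth; three independent experiments in triplicate, mean ± SD; ellipticine positive control.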

HepG2 = assay: Growth inhibition of human HepG2 cells after 48 hrs by SRB assay; type: functional; details: HepG2, 48 h; summary of the method: as §1
NCI-H460 [3] = assay: Growth inhibition of human NCI-H460 cells after 48 hrs by SRB assay; type: functional; details: NCI-H460, 48 h; summary of the method: as §1
HCT-15 = assay: Growth inhibition of human HCT15 cells after 48 hrs by SRB assay; type: functional; details: HCT-15, 48 h; summary of the method: as §1
HeLa = assay: Growth inhibition of human HeLa cells after 48 hrs by SRB assay; type: functional; summary of the method: as §1
[4] = Growth inhibition of human A375-C5 cells after 48 hrs by SRB assay; type: functional; details: A375-C5, 48 h
NCI-H460 [5] = assay: Induction of apoptosis in human NCI-H460 cells at GI50 after 24 hrs by TUNEL assay; type: functional, cell-based
Summary of the method: (§2)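 NCI-H460 seeded at 1 × 10^5 cells/well, grown 24 h at 37 °C, treated with compound at GI50, DMSO vehicle or medium for 24 h or 48 h. Fixed in 4% paraformaldehyde 30 min, cytospun, permeabilized with ice-cold 0.1% Triton X-100 in 0.1% sodium citrate 2 min, TUNEL reaction mix (enzyme 1:20) 1 h, DAPI counterstain. Fluorescence microscopy counting at least 500 cells per slide (about 300 in some 48 h samples). Mean ± SEM of three independent experiments; two-tailed paired t-test versus DMSO.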

NCI-H460 [6] = assay: Cell cycle arrest in human NCI-H460 cells assessed as accumulation at sub-G1 phase at GI50 after 24 hrs by propidium iodide staining-based flow cytometry; type: functional
NCI-H460 [7] = assay: Induction of apoptosis in human NCI-H460 cells at GI50 after 48 hrs by TUNEL assay relative to DMSO-treated control; type: functional; summary of the method: as §2
MCF7 [8] = assay: Growth inhibition of human MCF7 cells; type: functional
NCI-H460 [9] = assay: Growth inhibition of human NCI-H460 cells; type: functional
[10] = Growth inhibition of human A375-C5 cells; type: functional

Row | Structure (SMILES) | GI50 at 48 h [1] | GI50 (MCF7 [2]) | GI50 (HepG2) | GI50 (NCI-H460 [3]) | GI50 (HCT-15) | GI50 (HeLa) | GI50 [4] | Activity (NCI-H460 [5]) | Activity (NCI-H460 [6]) | Activity (NCI-H460 [7]) | GI50 (MCF7 [8]) | GI50 (NCI-H460 [9]) | GI50 [10]
1 | Fc1cccc(Oc2ccnc3ccsc23)c1 | > 125 µM | 102 µM | 42.6 µM | 103 µM | 103 µM | 34.5 µM | – | – | – | – | – | – | –
2 | COC(=O)c1sc2cccnc2c1Nc1ccc(OC)cc1N | – | 1 µM | 1 µM | 1 µM | – | – | 1 µM | – | – | – | – | – | –
3 | COc1cccc(Oc2ccnc3ccsc23)c1 | 26.7 µM | 1.56 µM | 2.7 µM | 1.04 µM | 0.39 µM | 3.14 µM | – | Active | Active | >30% | – | – | –
4 | Fc1ccccc1Nc1ccnc2ccsc12 | 115 µM | 94.4 µM | 25.8 µM | 79.5 µM | 86.7 µM | 26.4 µM | – | – | – | – | – | – | –
5 | COc1ccccc1Oc1ccnc2ccsc12 | > 125 µM | 90.9 µM | 62.7 µM | 94.2 µM | 91.2 µM | 28.9 µM | – | – | – | – | – | – | –
6 | COc1ccccc1Nc1ccnc2ccsc12 | 6.56 µM | 5.88 µM | 18 µM | 5.4 µM | 5.91 µM | 1.4 µM | – | Active | Active | >30% | – | – | –
7 | COc1ccc(Oc2ccnc3ccsc23)cc1 | 94.5 µM | 93.3 µM | 53.2 µM | 86.8 µM | 86 µM | 49.4 µM | – | – | – | – | – | – | –
8 | COC(=O)c1sc2cc(Oc3cccc(OC)c3OC)cnc2c1N | – | – | – | – | – | – | – | – | – | – | 1 µM | 1 µM | 1 µM
9 | COc1cccc(Nc2ccnc3ccsc23)c1 | 1.94 µM | 0.25 µM | 5.02 µM | 0.28 µM | 0.31 µM | 0.09 µM | – | Active | Active | >30% | – | – | –
10 | COc1ccc(Nc2ccnc3ccsc23)cc1 | 22.7 µM | 20.2 µM | 22.1 µM | 19.4 µM | 25.9 µM | 20.4 µM | – | – | – | – | – | – | –
11 | Fc1ccc(Oc2ccnc3ccsc23)cc1 | > 125 µM | 98.5 µM | 45.1 µM | 101 µM | 88.1 µM | 33.8 µM | – | – | – | – | – | – | –
12 | Fc1ccc(Nc2ccnc3ccsc23)cc1 | 100 µM | 80.7 µM | 26.3 µM | 78.5 µM | 91.2 µM | 77.5 µM | – | – | – | – | – | – | –
13 | Fc1cccc(Nc2ccnc3ccsc23)c1 | 119 µM | 63.7 µM | 32 µM | 77.5 µM | 70.7 µM | 69.2 µM | – | – | – | – | – | – | –
14 | COC(=O)c1sc2cc(Oc3cccc(OC)c3)cnc2c1N | – | – | – | – | – | – | – | – | – | – | 1 µM | 1 µM | 1 µM
15 | Fc1ccccc1Oc1ccnc2ccsc12 | 87.2 µM | 74.3 µM | 16.4 µM | 78 µM | 97.2 µM | 50.3 µM | – | – | – | – | – | – | –
16 | Cc1c2ccncc2c(C)c2c1[nH]c1ccccc12 [ELLIPTECINE] | 2.06 µM | 4.32 µM | 5.38 µM | 5.77 µM | 1.91 µM | 3.28 µM | – | – | – | – | – | – | –
